According to ChEMBL document CHEMBL4396879, “Conjugation of Short Peptides to Dibenzodiazepinone-Type Muscarinic Acetylcholine Receptor Ligands Determines M2R Selectivity” (J Med Chem, 2019):

Columns and labels:
[1] = Stability of the compound in human plasma used as 1:2 ratio of plasma to pH 7.4 PBS assessed as intact compound at 100 uM incubated for 24 hr […]; assay type: ADME, cell-free; details: plasma diluted with PBS (1:2), read-out: Stability
[2] = biological target: Muscarinic acetylcholine receptor M2 and M5 (Homo sapiens) (UniProt P08172+P08912); test: Selectivity ratio of Ki for human muscarinic M5 receptor expressed in CHO-K9 cells to Ki for human muscarinic M2 receptor expressed in CHO-K9 cells; assay type: cell-based
Summary of the method: (§1)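 Ratio of mean Ki values. Each Ki came from an individual [3H]NMS competition experiment at the given CHO-hMxR subtype, converting IC50 to Ki by Cheng-Prusoff before averaging.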

[3] = biological target: T1, Muscarinic acetylcholine receptor M2 (Homo sapiens, UniProt P08172); test: Competitive displacement of [3H]-NMS from human muscarinic M2 receptor expressed in CHO-K9 cells using 0.2 nM [3H]-NMS after 3 hrs by microbeta2 scintillation counting method; assay type: cell-based
T1 sequence (P08172 whole entry): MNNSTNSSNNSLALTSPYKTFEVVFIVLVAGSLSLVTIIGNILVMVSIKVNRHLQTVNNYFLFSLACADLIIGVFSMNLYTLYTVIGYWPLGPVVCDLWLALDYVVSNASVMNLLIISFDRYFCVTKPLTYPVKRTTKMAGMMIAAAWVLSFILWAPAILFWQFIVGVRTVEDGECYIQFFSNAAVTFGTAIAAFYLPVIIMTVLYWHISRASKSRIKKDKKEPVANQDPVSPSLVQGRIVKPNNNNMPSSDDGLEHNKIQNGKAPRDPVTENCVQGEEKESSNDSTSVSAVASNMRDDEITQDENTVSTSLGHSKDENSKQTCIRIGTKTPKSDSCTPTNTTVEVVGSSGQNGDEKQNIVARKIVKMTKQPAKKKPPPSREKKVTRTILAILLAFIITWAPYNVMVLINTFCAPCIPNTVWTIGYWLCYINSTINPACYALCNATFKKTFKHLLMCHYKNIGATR
Summary of the method: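 Intact CHO-hM2R cells (90-100% confluent) incubated 3 h at 22 ± 1 °C in L15 medium with 1% BSA and 0.2 nM [3H]NMS. […] Cells were lysed in urea/acetic acid/Triton-X-100 and radioactivity was counted. Ki via Cheng-Prusoff.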

[4] = biological target: T2, Muscarinic acetylcholine receptor M2 (Homo sapiens) (UniProt P08172); test: Competitive displacement of [3H]-NMS from human muscarinic M2 receptor expressed in CHO-K9 cells using 2 nM [3H]-NMS after 3 hrs by microbeta2 scintillation counting method relative to control; assay type: cell-based
T2 sequence (whole entry): T1 sequence (P08172 whole entry)
Summary of the method: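 Intact CHO-hM2R cells incubated at 22 °C with a high [3H]NMS concentration (2 nM). […] Curves were fitted by four-parameter logistic fits. Mean ± SEM from ≥4 experiments in triplicate.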

[5] = biological target: T3, Muscarinic acetylcholine receptor M4 (Homo sapiens, UniProt P08173); test: Displacement of [3H]-NMS from human muscarinic M4 receptor expressed in CHO-K9 cells after 3 hrs by microbeta2 scintillation counting method; assay type: cell-based
T3 sequence (P08173 whole entry): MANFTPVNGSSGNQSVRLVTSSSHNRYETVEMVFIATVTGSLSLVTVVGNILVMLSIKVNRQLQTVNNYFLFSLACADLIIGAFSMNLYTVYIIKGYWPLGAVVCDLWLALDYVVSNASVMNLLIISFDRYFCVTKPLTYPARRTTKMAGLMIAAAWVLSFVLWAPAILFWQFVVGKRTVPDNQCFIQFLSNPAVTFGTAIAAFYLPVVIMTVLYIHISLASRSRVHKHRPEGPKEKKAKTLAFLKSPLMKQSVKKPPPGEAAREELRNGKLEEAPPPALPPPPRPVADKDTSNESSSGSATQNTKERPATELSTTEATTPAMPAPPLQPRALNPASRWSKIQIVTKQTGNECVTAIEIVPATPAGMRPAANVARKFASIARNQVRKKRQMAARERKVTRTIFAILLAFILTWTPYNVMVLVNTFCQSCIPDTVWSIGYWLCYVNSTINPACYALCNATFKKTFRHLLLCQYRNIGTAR
Summary of the method: (§2)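 [3H]NMS competition binding on intact CHO-hMxR cells in L15 medium with 1% BSA, 3 h at 22 ± 1 °C with gentle shaking. [3H]NMS was 0.2 nM (M1, M2, M3), 0.1 nM (M4) or 0.3 nM (M5). […] Cells were lysed in urea/acetic acid/Triton and counted by liquid scintillation. Ki from Cheng-Prusoff. Triplicates, ≥3 experiments.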

[6] = biological target: T4, Muscarinic acetylcholine receptor M1 (Homo sapiens, UniProt P11229); test: Displacement of [3H]-NMS from human muscarinic M1 receptor expressed in CHO-K9 cells after 3 hrs by microbeta2 scintillation counting method; assay type: cell-based; summary of the method: as §2
T4 sequence (P11229 whole entry): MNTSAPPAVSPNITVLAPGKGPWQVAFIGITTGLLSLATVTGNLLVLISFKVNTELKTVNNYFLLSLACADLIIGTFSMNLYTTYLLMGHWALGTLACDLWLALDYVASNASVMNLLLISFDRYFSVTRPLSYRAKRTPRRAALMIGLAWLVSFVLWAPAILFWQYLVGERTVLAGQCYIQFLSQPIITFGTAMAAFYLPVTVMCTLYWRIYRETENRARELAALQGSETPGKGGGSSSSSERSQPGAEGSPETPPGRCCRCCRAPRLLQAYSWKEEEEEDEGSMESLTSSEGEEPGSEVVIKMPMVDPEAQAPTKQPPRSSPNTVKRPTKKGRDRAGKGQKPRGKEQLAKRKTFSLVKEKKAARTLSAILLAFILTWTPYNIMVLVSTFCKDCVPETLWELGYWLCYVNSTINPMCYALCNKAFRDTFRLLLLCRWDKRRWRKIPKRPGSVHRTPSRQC

[7] = Stability of the compound in human plasma:PBS of pH 7.4 (1:2) assessed as intact compound at 100 uM incubated for 1 hr by LC-MS analysis; assay type: ADME, cell-free; details: plasma diluted with PBS (1:2), read-out: Stability
Summary of the method: (§3)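 Compound added at 100 μM (from 5 mM stock in acetonitrile/0.04% TFA 3:7) to heparinized human plasma/PBS pH 7.4 (1:2 v/v) with 10 μM 1-methyl-D-tryptophan as internal standard. Incubated shaking at 37 °C in triplicate. Aliquots were EtOH/acetonitrile-precipitated and analysed by RP-HPLC at 220 nm, with recovery correction against four-point calibrations.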

[8] = Stability of the compound in human plasma used as 1:2 ratio of plasma to pH 7.4 PBS assessed as intact compound at 100 uM incubated for 48 hr by LC-MS analysis; assay type: ADME, cell-free; details: plasma diluted with PBS (1:2), read-out: Stability; summary of the method: as §3
[9] = biological target: T1, Muscarinic acetylcholine receptor M2; test: Displacement of [3H]-NMS from human muscarinic M2 receptor expressed in CHO-K9 cells after 3 hrs by microbeta2 scintillation counting method; assay type: cell-based; summary of the method: as §2
[10] = biological target: Muscarinic acetylcholine receptors; M1 & M2 (Homo sapiens) (UniProt P11229+P08172); test: Selectivity ratio of Ki for human muscarinic M1 receptor expressed in CHO-K9 cells to Ki for human muscarinic M2 receptor expressed in CHO-K9 cells; assay type: cell-based; summary of the method: as §1
[11] = biological target: Muscarinic acetylcholine receptor M2 and M4 (Homo sapiens) (UniProt P08173+P08172); test: Selectivity ratio of Ki for human muscarinic M4 receptor expressed in CHO-K9 cells to Ki for human muscarinic M2 receptor expressed in CHO-K9 cells; assay type: cell-based; summary of the method: as §1

Muscarinic acetylcholine receptor M2 and M5 (Homo sapiens), sequence (P08912 whole entry, looked up, one chain of several): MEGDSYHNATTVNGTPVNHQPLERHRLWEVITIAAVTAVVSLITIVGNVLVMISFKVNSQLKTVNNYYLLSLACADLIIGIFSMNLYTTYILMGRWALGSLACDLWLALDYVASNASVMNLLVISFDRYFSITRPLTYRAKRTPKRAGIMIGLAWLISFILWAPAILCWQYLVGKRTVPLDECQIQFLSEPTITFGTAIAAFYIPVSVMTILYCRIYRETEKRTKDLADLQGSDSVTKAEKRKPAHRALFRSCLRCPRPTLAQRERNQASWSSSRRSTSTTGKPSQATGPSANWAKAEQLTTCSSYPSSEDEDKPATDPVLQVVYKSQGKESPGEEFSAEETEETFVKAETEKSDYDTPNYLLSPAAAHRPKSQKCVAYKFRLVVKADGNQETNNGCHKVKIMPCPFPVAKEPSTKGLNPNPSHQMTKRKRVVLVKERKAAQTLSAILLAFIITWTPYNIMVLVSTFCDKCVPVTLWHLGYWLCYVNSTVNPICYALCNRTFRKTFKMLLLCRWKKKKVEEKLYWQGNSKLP

| remaining at 24 h, 100 µM [1] [%] | Ratio Ki [2] | IC50 [3] [nM] | Ki [3] [nM] | Activity [4] [%] | Ki [5] [nM] | Ki [6] [nM] | remaining at 1 h, 100 µM [7] [%] | remaining at 48 h, 100 µM [8] [%] | Ki [9] [nM] | Ratio Ki [10] | Ratio Ki [11] | SMILES |
| --- | --- | --- | --- | --- | --- | --- | --- | --- | --- | --- | --- | --- |
| > 99 | 400 | 3.31 | 1.07 | > 95 | 61.7 | 41.7 | 99 | > 99 | 1.07 | 49 | 60 | CC(=O)N[C@@H](CCCCN)C(=O)N[C@@H](CCCNC(=N)N)C(=O)NCCCCC1CCN(CC(=O)N2c3ccccc3NC(=O)c3ccccc32)CC1 |
| > 99 | 4900 | 0.191 | 0.0631 | > 95 | 2.09 | 2.29 | > 99 | > 99 | 0.0631 | 45 | 40 | CC(=O)N[C@@H](CCCCN)C(=O)N[C@@H](C)C(=O)N[C@@H](CCCNC(=N)N)C(=O)NCCN1CCN(CCCCC2CCN(CC(=O)N3c4ccccc4NC(=O)c4ccccc43)CC2)CC1 |
